Reference: paper PMC9052103 (RSC Advances, 2020)
Where two headings read alike, the source gives them in different places.

Legend:
S. aureus ATCC BAA-44 = assay: MIC, 96-well microtiter broth dilution; format: cell-based
B. subtilis 168 = assay: MIC, 96-well microtiter broth dilution; format: cell-based
S. aureus ATCC BAA-41 = assay: MIC, 96-well microtiter broth dilution; format: cell-based; details: for MIC S. aureus ATCC BAA-41: MRSA
A. baumannii ATCC 19606 = assay: MIC, 96-well microtiter broth dilution; format: cell-based; details: Multi-drug resistant strain
E. faecalis ATCC 29212 = assay: MIC, 96-well microtiter broth dilution; format: cell-based
S. aureus FtsZ = molecular target: T1, S. aureus FtsZ (Staphylococcus aureus, UniProt P0A031); assay: Light-scattering assay of FtsZ polymerization; format: biochemical; details: for Effect on FtsZ polymerization at a concentration gradient: 0.125–0.5 μg mL^−1; for Light scattering signal compared to control (FtsZ polymerization): same concentration, 0.125 μg mL^−1
T1 sequence (P0A031 1-390): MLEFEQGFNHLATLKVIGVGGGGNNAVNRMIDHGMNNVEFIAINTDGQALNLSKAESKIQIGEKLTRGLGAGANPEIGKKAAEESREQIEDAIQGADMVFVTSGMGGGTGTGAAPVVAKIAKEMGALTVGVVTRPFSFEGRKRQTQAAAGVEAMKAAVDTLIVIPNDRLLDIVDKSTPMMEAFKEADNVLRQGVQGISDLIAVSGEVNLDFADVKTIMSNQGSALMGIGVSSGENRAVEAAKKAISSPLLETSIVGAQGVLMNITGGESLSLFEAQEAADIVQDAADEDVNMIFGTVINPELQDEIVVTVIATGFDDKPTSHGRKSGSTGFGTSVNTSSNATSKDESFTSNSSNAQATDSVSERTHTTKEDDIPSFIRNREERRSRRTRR
Summary of the method: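 S. aureus FtsZ (4 μM) in 50 mM MOPS pH 6.5, preincubated 10 min at 25 °C with 1% DMSO vehicle or test compound. Baseline set after adding 50 mM KCl and 10 mM MgCl2. After 10 min, 1 mM GTP added. 90° light scattering (excitation/emission 600 nm) followed for 25 min, with blank background subtracted. Rate and extent of polymerization calculated. Triplicates.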

E. cloacae ATCC BAA-1143 = assay: MIC, 96-well microtiter broth dilution; format: cell-based; details: AmpC beta-lactamase expressing strain
S. aureus ATCC 29213 [1] = assay: MIC, 96-well microtiter broth dilution; format: cell-based; details: for MIC S. aureus ATCC 29213: Table 2; for MIC: Staphylococcus aureus
S. aureus ATCC 43300 = assay: MIC, 96-well microtiter broth dilution; format: cell-based; details: for MIC S. aureus ATCC 43300: MRSA
[2] = test system: K. pneumoniae ATCC BAA-2470; assay: MIC, 96-well microtiter broth dilution; format: cell-based; details: NDM-1 expressing strain
S. aureus ATCC BAA-1720 = assay: MIC, 96-well microtiter broth dilution; format: cell-based; details: for MIC S. aureus ATCC BAA-1720: MRSA
E. faecium ATCC 49624 = assay: MIC, 96-well microtiter broth dilution; format: cell-based
S. aureus ATCC BAA-1747 = assay: MIC, 96-well microtiter broth dilution; format: cell-based; details: for MIC S. aureus ATCC BAA-1747: MRSA
[3] = test system: S. epidermidis ATCC 12228; assay: MIC, 96-well microtiter broth dilution; format: cell-based
E. faecium ATCC 700221 = assay: MIC, 96-well microtiter broth dilution; format: cell-based; details: for MIC E. faecium ATCC 700221: Vancomycin-resistant strain, Table 2
[4] = test system: P. aeruginosa ATCC BAA-2108; assay: MIC, 96-well microtiter broth dilution; format: cell-based; details: Multi-drug resistant strain
E. coli ATCC BAA-2469 = assay: MIC, 96-well microtiter broth dilution; format: cell-based; details: NDM-1 expressing strain
E. coli ATCC 25922 = assay: MIC, 96-well microtiter broth dilution; format: cell-based
[5] = test system: human renal tubular epithelial cells (HK-2); assay: CCK-8 cytotoxicity assay; format: cell-based; details: Epithelial cell, 48 h, read-out: IC50 HK-2
Summary of the method: (§1)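 Cells seeded at 5000 per well and allowed to adhere overnight at 37 °C, then exposed to test compound for 48 h. CCK-8 reagent added for a further 3 h, with absorbance read at 450 nm. Triplicates.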

Z-ring in B. subtilis = assay: Visualization of Z-ring; format: cell-based; details: 0.5 × MIC, 4 h
Summary of the method: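 B. subtilis carrying IPTG-inducible GFP-FtsZ plasmid grown in LB with 30 μg mL−1 chloramphenicol at 37 °C with shaking; overnight culture diluted to 1% in LB with 40 μM IPTG plus test compound at 0.5 × MIC, 4 h at 37 °C. Cells fixed, resuspended in PBS, placed on 0.1% (w/v) poly-L-lysine-coated slides; imaged by confocal microscopy, 40× oil immersion.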

E. coli ATCC 8739 = assay: MIC, 96-well microtiter broth dilution; format: cell-based; details: Escherichia coli, ATCC8739, read-out: MIC E. coli ATCC 8739
MRSA strains = assay: MIC, summary over MRSA strains; format: cell-based, S. aureus; details: Staphylococcus aureus, read-out: MIC against MRSA
[6] = test system: mouse fibroblast cells (L929); assay: CCK-8 cytotoxicity assay; format: cell-based; details: L929, 48 h, read-out: IC50 L929
Summary of the method: as §1

S. aureus FtsZ (SaFtsZ) = S. aureus FtsZ (SaFtsZ) (Staphylococcus aureus, UniProt P0A031); assay: GTPase activity assay; format: biochemical
Summary of the method: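 Phosphate-release kit assay: S. aureus FtsZ (7.3 μM) in assay buffer with 1% DMSO vehicle or varied concentrations of test compound. Reaction started with 200 μM GTP and run 30 min at room temperature. Colour reagent added for another 30 min to stop the reaction, and inorganic phosphate read at 620 nm. Triplicates.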

SaFtsZ = SaFtsZ (Staphylococcus aureus, UniProt P0A031); assay: SaFtsZ binding affinity assay; design: species or system S. aureus
Summary of the method: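 Fluorescence titration at 25 °C in 50 mM Tris–HCl pH 7.4, 50 mM KCl, 2 mM magnesium acetate. Test compound at 3.51 or 3.68 μM titrated with SaFtsZ in 0.4 μM steps (0.4–6.4 μM), equilibrating 2 min per step. Excitation 493 nm, emission 500–700 nm, buffer-titration background subtracted. Kd obtained by nonlinear fit to an independent-site model.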

S. aureus ATCC 29213 [7] = assay: In vitro drug resistance development, serial passage; format: cell-based
Summary of the method: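 Serial passage against S. aureus ATCC 29213: culture from the 0.5 × MIC well of the prior MIC plate diluted to 5 × 10^5 CFU mL−1 and exposed to a range of test compound concentrations. MIC read after 24 h at 37 °C. Cycle repeated 35 times. Ciprofloxacin, vancomycin and rifampin passaged in parallel.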

[8] = test system: human bronchial epithelium cells (16HBE); assay: CCK-8 cytotoxicity assay; format: cell-based; details: 48 h, read-out: IC50 16HBE
Summary of the method: as §1

1-Methyl-2-((E)-4-(methylthio)styryl)-4-((Z)-(3-(3-(piperidin-1-yl)propyl)benzo[d]thiazol-2(3H)-ylidene)methyl)quinolin-1-ium iodide [Compound 4e3]
MIC S. aureus ATCC BAA-44 (S. aureus ATCC BAA-44): 8 µg/mL
MIC B. subtilis 168 (B. subtilis 168): 8 µg/mL
MIC S. aureus ATCC BAA-41 (S. aureus ATCC BAA-41): 16 µg/mL
MIC A. baumannii ATCC 19606 (A. baumannii ATCC 19606): 64 µg/mL
MIC E. faecalis ATCC 29212 (E. faecalis ATCC 29212): >64 µg/mL
Effect on FtsZ polymerization at a concentration gradient (S. aureus FtsZ): did not show significant change
Light scattering signal compared to control (FtsZ polymerization) (S. aureus FtsZ): almost no signal change
MIC E. cloacae ATCC BAA-1143 (E. cloacae ATCC BAA-1143): 64 µg/mL
MIC S. aureus ATCC 29213 (S. aureus ATCC 29213 [1]): 8 µg/mL
MIC S. aureus ATCC 43300 (S. aureus ATCC 43300): 8 µg/mL
MIC K. pneumoniae ATCC BAA-2470 [2]: 64 µg/mL
MIC S. aureus ATCC BAA-1720 (S. aureus ATCC BAA-1720): 16 µg/mL
MIC E. faecium ATCC 49624 (E. faecium ATCC 49624): 16 µg/mL
MIC S. aureus ATCC BAA-1747 (S. aureus ATCC BAA-1747): 16 µg/mL
MIC S. epidermidis ATCC 12228 [3]: 4 µg/mL
MIC E. faecium ATCC 700221 (E. faecium ATCC 700221): 8 µg/mL

2-((E)-4-(Dimethylamino)styryl)-1-methyl-4-((Z)-(3-(3-(piperidin-1-yl)propyl)benzo[d]thiazol-2(3H)-ylidene)methyl)quinolin-1-ium iodide [Compound 4e4]
MIC S. aureus ATCC BAA-44 (S. aureus ATCC BAA-44): 8 µg/mL
MIC B. subtilis 168 (B. subtilis 168): 8 µg/mL
MIC S. aureus ATCC BAA-41 (S. aureus ATCC BAA-41): 16 µg/mL
MIC P. aeruginosa ATCC BAA-2108 [4]: 64 µg/mL
MIC A. baumannii ATCC 19606 (A. baumannii ATCC 19606): >64 µg/mL
MIC E. faecalis ATCC 29212 (E. faecalis ATCC 29212): 32 µg/mL
MIC E. cloacae ATCC BAA-1143 (E. cloacae ATCC BAA-1143): 64 µg/mL
MIC S. aureus ATCC 29213 (S. aureus ATCC 29213 [1]): 16 µg/mL
MIC S. aureus ATCC 43300 (S. aureus ATCC 43300): 8 µg/mL
MIC S. aureus ATCC BAA-1720 (S. aureus ATCC BAA-1720): 8 µg/mL
MIC E. faecium ATCC 49624 (E. faecium ATCC 49624): 32 µg/mL
MIC S. aureus ATCC BAA-1747 (S. aureus ATCC BAA-1747): 16 µg/mL
MIC E. coli ATCC BAA-2469 (E. coli ATCC BAA-2469): 8 µg/mL
MIC S. epidermidis ATCC 12228 [3]: 2 µg/mL
MIC E. faecium ATCC 700221 (E. faecium ATCC 700221): 4 µg/mL

2-((E)-4-Hydroxystyryl)-1-methyl-4-((Z)-(3-(3-(piperidin-1-yl)propyl)benzo[d]thiazol-2(3H)-ylidene)methyl)quinolin-1-ium iodide [Compound 4e2]
MIC S. aureus ATCC BAA-44 (S. aureus ATCC BAA-44): 16 µg/mL
MIC B. subtilis 168 (B. subtilis 168): 4 µg/mL
MIC S. aureus ATCC BAA-41 (S. aureus ATCC BAA-41): 16 µg/mL
MIC P. aeruginosa ATCC BAA-2108 [4]: 64 µg/mL
MIC A. baumannii ATCC 19606 (A. baumannii ATCC 19606): >64 µg/mL
MIC E. faecalis ATCC 29212 (E. faecalis ATCC 29212): >64 µg/mL
MIC E. cloacae ATCC BAA-1143 (E. cloacae ATCC BAA-1143): >64 µg/mL
MIC S. aureus ATCC 29213 (S. aureus ATCC 29213 [1]): 16 µg/mL
MIC S. aureus ATCC 43300 (S. aureus ATCC 43300): 8 µg/mL
MIC K. pneumoniae ATCC BAA-2470 [2]: 64 µg/mL
MIC S. aureus ATCC BAA-1720 (S. aureus ATCC BAA-1720): 16 µg/mL
MIC E. faecium ATCC 49624 (E. faecium ATCC 49624): 16 µg/mL
MIC E. coli ATCC 25922 (E. coli ATCC 25922): 4 µg/mL
MIC S. aureus ATCC BAA-1747 (S. aureus ATCC BAA-1747): 32 µg/mL
MIC E. coli ATCC BAA-2469 (E. coli ATCC BAA-2469): 8 µg/mL
MIC S. epidermidis ATCC 12228 [3]: 8 µg/mL
MIC E. faecium ATCC 700221 (E. faecium ATCC 700221): 8 µg/mL

CC1CCN(CCCN2/C(=C/c3cc[n+](C)c4ccccc34)Sc3ccccc32)CC1.[I-] [Compound 4b4, (Z)-1-Methyl-4-((3-(3-(4-methylpiperidin-1-yl)propyl)benzo[d]thiazol-2(3H)-ylidene)methyl)quinolin-1-ium iodide]
MIC (S. aureus ATCC BAA-41; Staphylococcus aureus, ATCCBAA41|MRSA, read-out: MIC S. aureus ATCC BAA-41): 1 µg/mL
IC50 [5]: 18.6 µg/mL
Effect on Z-ring formation (GFP-FtsZ localization) (Z-ring in B. subtilis): promoted the mislocalization of the FtsZ protein
MIC (E. coli ATCC 8739): 2 µg/mL
MIC (E. faecalis ATCC 29212; Enterococcus faecalis, ATCC29212, read-out: MIC E. faecalis ATCC 29212): 16 µg/mL
Effect on FtsZ polymerization at a concentration gradient (S. aureus FtsZ): enhance FtsZ polymerization in a dose-dependent manner
Light scattering signal compared to control (FtsZ polymerization) (S. aureus FtsZ): significant increase in light scattering signal
MIC (MRSA strains): 1 to 8 µg/mL
MIC (S. aureus ATCC 29213 [1]; ATCC29213): 2 µg/mL
MIC (S. aureus ATCC 29213 [1]; ATCC29213, read-out: MIC S. aureus ATCC 29213): 2 µg/mL
MIC (S. aureus ATCC 29213 [1]; ATCC29213, read-out: S. aureus ATCC 29213 (MIC)): 2 µg/mL
MIC (S. aureus ATCC 43300; Staphylococcus aureus, ATCC43300|MRSA, read-out: MIC S. aureus ATCC 43300): 8 µg/mL
MIC (S. aureus ATCC BAA-1720; Staphylococcus aureus, ATCCBAA1720|MRSA, read-out: MIC S. aureus ATCC BAA-1720): 8 µg/mL
MIC (E. faecium ATCC 49624; Enterococcus faecium, ATCC49624, read-out: MIC E. faecium ATCC 49624): 8 µg/mL
IC50 [6]: 23.4 µg/mL
MIC (E. coli ATCC 25922; Escherichia coli, ATCC25922, read-out: MIC E. coli ATCC 25922): 2 µg/mL
MIC (S. aureus ATCC BAA-1747; Staphylococcus aureus, ATCCBAA1747|MRSA, read-out: MIC S. aureus ATCC BAA-1747): 4 µg/mL
Effect on GTPase activity of SaFtsZ (S. aureus FtsZ (SaFtsZ)): did not show any effect
Kd (SaFtsZ): 3.23 µM
Increase of MIC after 35 passages (S. aureus ATCC 29213 [7]): 8 fold
MIC ([3]; Staphylococcus epidermidis, ATCC12228, read-out: MIC S. epidermidis ATCC 12228): 0.25 µg/mL
MIC (E. faecium ATCC 700221; Enterococcus faecium, ATCC700221): 16 µg/mL
MIC (E. faecium ATCC 700221; read-out: MIC against VRE): 2 to 16 µg/mL
IC50 [8]: 20.2 µg/mL
